The values below come from the M2OR odorant receptor database.

The first assay concerns the target T1, UniProt Q8VG53.
T1 sequence (whole entry): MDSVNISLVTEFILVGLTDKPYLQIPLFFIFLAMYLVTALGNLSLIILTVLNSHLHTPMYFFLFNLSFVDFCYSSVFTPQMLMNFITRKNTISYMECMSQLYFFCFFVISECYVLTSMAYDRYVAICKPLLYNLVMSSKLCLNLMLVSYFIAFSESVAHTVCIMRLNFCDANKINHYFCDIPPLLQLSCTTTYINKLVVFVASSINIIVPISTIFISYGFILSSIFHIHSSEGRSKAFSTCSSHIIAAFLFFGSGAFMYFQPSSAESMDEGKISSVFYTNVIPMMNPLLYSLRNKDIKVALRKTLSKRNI
Conditions: stereoisomer not certain. The procedure, abridged: (§1)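 Assay methods differ from source to source, frequently being transient luciferase assays in mammalian cell lines. For each receptor–molecule pair, the label responsive (active) applies when the original authors judged the measured signal statistically different from baseline, and non-responsive (inactive) applies otherwise.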
`CSSC`: the “odorant receptor agonist call” value is “inactive”.
With `CC(C=O)Cc1ccc2c(c1)OCO2` (centres undefined), the “odorant receptor agonist call” value was “inactive”.

For another assay, the target named is T2, UniProt Q8VG64.
T2 sequence (whole entry): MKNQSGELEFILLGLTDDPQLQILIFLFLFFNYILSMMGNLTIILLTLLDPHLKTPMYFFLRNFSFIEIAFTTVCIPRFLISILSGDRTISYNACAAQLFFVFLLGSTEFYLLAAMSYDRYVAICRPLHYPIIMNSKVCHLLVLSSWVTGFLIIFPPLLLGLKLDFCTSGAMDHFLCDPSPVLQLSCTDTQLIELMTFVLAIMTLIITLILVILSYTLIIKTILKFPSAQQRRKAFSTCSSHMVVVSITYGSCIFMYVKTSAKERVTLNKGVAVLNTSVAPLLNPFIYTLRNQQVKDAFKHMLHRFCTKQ
The following applies: stereoisomer not certain. The essentials: as §1
Consider `O=CC=Cc1ccccc1`, for which the “odorant receptor agonist call” value was “inactive”.
Turning to `Oc1ccccc1Br`, the “odorant receptor agonist call” value is “inactive”.
Regarding `O=Cc1ccc2c(c1)OCO2`, the “odorant receptor agonist call” value is “inactive”.
Consider `C=C(C)C1CC=C(C=O)CC1` (centres undefined), for which the “odorant receptor agonist call” value was “inactive”.
As to `OCc1ccc2c(c1)OCO2`, the “odorant receptor agonist call” value is “inactive”.
Take `Cc1ccc(OC(=O)Cc2ccccc2)cc1`: the “odorant receptor agonist call” value was “inactive”.
Consider `CCCCC(Br)C(=O)O` (centres undefined), for which the “odorant receptor agonist call” value was “inactive”.
`O=c1cc(O)c2ccccc2o1`: the “odorant receptor agonist call” value is “inactive”.
Regarding `CCCCCCC(Br)C(=O)O` (centres undefined), the “odorant receptor agonist call” value was “inactive”.
Turning to `C=CCOC(=O)Cc1ccccc1`, the “odorant receptor agonist call” value was “inactive”.
As for `COc1ccc(C=O)cc1`, the “odorant receptor agonist call” value is “inactive”.
Consider `O=Cc1ccccc1`, for which the “odorant receptor agonist call” value is “inactive”.
For the compound `CSSC`, the “odorant receptor agonist call” value is “inactive”.
`CC(C=O)Cc1ccc2c(c1)OCO2` (centres undefined): the “odorant receptor agonist call” value is “inactive”.

A further assay concerns the target T3, UniProt Q8VG77.
T3 sequence (whole entry): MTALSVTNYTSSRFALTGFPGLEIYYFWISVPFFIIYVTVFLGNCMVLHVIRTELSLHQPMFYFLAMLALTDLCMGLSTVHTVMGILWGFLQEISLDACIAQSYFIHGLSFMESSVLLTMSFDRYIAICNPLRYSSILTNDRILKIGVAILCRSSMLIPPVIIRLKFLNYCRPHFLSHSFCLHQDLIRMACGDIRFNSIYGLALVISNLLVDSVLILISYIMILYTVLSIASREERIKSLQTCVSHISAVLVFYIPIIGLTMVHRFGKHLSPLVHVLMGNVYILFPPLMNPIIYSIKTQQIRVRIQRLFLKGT
Conditions: stereoisomer not certain. The procedure, abridged:
as §1
For the compound `C=CCc1ccccc1`, the “odorant receptor agonist call” value is “inactive”.
On the same count and under the same terms, the same measure for `O=c1cc(O)c2ccccc2o1`: “inactive”; for `CCC1CCC(=O)O1` (centres undefined): “inactive”; for `C=CCOC(=O)Cc1ccccc1`: “inactive”.

The next assay concerns the target T4, UniProt Q8VG96.
T4 sequence (whole entry): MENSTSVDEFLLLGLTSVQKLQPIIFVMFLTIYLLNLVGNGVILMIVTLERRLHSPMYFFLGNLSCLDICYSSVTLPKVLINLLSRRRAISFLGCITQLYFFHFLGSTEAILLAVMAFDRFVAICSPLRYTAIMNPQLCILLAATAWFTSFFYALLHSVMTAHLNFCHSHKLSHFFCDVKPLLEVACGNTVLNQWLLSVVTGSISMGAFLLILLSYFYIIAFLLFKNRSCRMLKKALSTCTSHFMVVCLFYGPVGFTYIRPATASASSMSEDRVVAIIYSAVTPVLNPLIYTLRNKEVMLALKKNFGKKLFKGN
Conditions: stereoisomer not certain. The procedure, abridged:
as §1
On to `C=CCc1ccccc1`, for which the “odorant receptor agonist call” value was “inactive”.
Regarding `O=c1cc(O)c2ccccc2o1`, the “odorant receptor agonist call” value is “inactive”.
For `CCC1CCC(=O)O1` (centres undefined), the “odorant receptor agonist call” value was “inactive”.
Consider `C=CCOC(=O)Cc1ccccc1`, for which the “odorant receptor agonist call” value was “inactive”.

The next assay has as its target T5, UniProt Q8VGB9.
T5 sequence (whole entry): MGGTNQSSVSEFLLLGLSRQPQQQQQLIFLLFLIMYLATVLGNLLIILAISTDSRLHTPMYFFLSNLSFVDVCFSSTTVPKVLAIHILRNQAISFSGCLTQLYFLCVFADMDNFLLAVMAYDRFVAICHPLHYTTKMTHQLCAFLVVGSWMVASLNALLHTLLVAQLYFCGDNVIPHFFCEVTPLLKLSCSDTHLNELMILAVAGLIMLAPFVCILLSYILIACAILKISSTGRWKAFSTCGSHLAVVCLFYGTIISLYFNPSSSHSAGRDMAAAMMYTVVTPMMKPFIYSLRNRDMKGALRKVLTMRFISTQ
The following applies: stereoisomer not certain. The essentials: as §1
In the case of `O=CC=Cc1ccccc1`, the “odorant receptor agonist call” value was “inactive”.
`Oc1ccccc1Br`: the “odorant receptor agonist call” value was “inactive”.
Take `O=Cc1ccc2c(c1)OCO2`: the “odorant receptor agonist call” value was “inactive”.
Consider `C=C(C)C1CC=C(C=O)CC1` (centres undefined), for which the “odorant receptor agonist call” value was “active”.
Still for that read-out and setting: the same measure for `OCc1ccc2c(c1)OCO2`: “inactive”; for `Cc1ccc(OC(=O)Cc2ccccc2)cc1`: “inactive”; for `CCCCC(Br)C(=O)O` (centres undefined): “inactive”.
As for `O=c1cc(O)c2ccccc2o1`, the “odorant receptor agonist call” value is “inactive”.
Take `CCCCCCC(Br)C(=O)O` (centres undefined): the “odorant receptor agonist call” value is “inactive”.
Take `C=CCOC(=O)Cc1ccccc1`: the “odorant receptor agonist call” value was “inactive”.
Turning to `COc1ccc(C=O)cc1`, the “odorant receptor agonist call” value was “inactive”.
`O=Cc1ccccc1`: the “odorant receptor agonist call” value is “inactive”.
Same read-out and setting: the same measure for `CSSC`: “inactive”; for `CC(C=O)Cc1ccc2c(c1)OCO2` (centres undefined): “inactive”.

A further assay addresses T6, UniProt Q8VGC6.
T6 sequence (whole entry): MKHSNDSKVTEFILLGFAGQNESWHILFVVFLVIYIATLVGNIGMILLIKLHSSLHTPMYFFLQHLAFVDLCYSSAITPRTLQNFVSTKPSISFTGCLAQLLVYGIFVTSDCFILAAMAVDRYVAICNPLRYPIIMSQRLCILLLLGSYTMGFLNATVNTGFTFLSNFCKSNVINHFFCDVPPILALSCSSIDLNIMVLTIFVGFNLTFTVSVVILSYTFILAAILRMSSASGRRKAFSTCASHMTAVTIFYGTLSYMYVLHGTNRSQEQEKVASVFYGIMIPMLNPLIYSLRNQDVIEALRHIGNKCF
Conditions: stereoisomer not certain. The essentials: as §1
For the compound `O=CC=Cc1ccccc1`, the “odorant receptor agonist call” value was “inactive”.
Consider `Oc1ccccc1Br`, for which the “odorant receptor agonist call” value was “inactive”.
Take `O=Cc1ccc2c(c1)OCO2`: the “odorant receptor agonist call” value is “inactive”.
For `C=C(C)C1CC=C(C=O)CC1` (centres undefined), the “odorant receptor agonist call” value was “inactive”.
Same read-out and setting: the same measure for `C=CCc1ccccc1`: “inactive”; for `OCc1ccc2c(c1)OCO2`: “inactive”; for `Cc1ccc(OC(=O)Cc2ccccc2)cc1`: “inactive”.
On to `CCCCC(Br)C(=O)O` (centres undefined), for which the “odorant receptor agonist call” value was “inactive”.
For `O=c1cc(O)c2ccccc2o1`, the “odorant receptor agonist call” value is “inactive”.
With `CCCCCCC(Br)C(=O)O` (centres undefined), the “odorant receptor agonist call” value was “inactive”.
For the compound `CCC1CCC(=O)O1` (centres undefined), the “odorant receptor agonist call” value was “active”.
For the compound `C=CCOC(=O)Cc1ccccc1`, the “odorant receptor agonist call” value is “active”.
The same measure, in the same setting: the same measure for `COc1ccc(C=O)cc1`: “inactive”; for `O=Cc1ccccc1`: “inactive”.
As for `CSSC`, the “odorant receptor agonist call” value was “inactive”.
With `CC(C=O)Cc1ccc2c(c1)OCO2` (centres undefined), the “odorant receptor agonist call” value was “active”.
